Columns and labels:
Assay type in all cases: functional
SK-MEL-5 = assay: Cytotoxicity against human SK-MEL-5 cells assessed as cell growth at 10 uM after 48 hrs by SRB assay; settings: SK-MEL-5, 48 h, read-out: Activity
Procedure, shortened: (§1)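 NCI-60 single-dose screen. Cell lines grown in RPMI 1640 with 5% FBS and 2 mM L-glutamine, plated at 5000–40,000 cells/well according to doubling time, then preincubated 24 h at 37 °C in 5% CO2. Compounds dissolved in DMSO, tested at 10^-5 M for 48 h. Adherent cells fixed with cold TCA (10% final) and stained with 0.4% SRB in 1% acetic acid. Growth expressed as percent of untreated control.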

U-251 = assay: Cytotoxicity against human U251 cells assessed as cell growth at 10 uM after 48 hrs by SRB assay; settings: U-251, 48 h, read-out: Activity
Procedure, shortened: (§2)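 NCI-60 single-dose screen at 10^-5 M. Adherent lines are grown in RPMI 1640 with 5% FBS and 2 mM L-glutamine, seeded at 5000–40,000 cells/well by doubling time, and preincubated 24 h at 37 °C in 5% CO2. Drug is added from DMSO stock diluted in medium, then 48 h. Cells are fixed in cold TCA (final 10%) for 60 min and stained with 0.4% SRB in 1% acetic acid. Growth is expressed as % of untreated control using time-zero plates.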

T47D = assay: Cytotoxicity against human T47D cells assessed as cell growth at 10 uM after 48 hrs by SRB assay; settings: read-out: Activity; procedure, shortened: as §2
K562 = assay: Cytotoxicity against human K562 cells assessed as cell growth at 10 uM after 48 hrs by SRB assay; settings: K562, 48 h, read-out: Activity; procedure, shortened: as §1
NCI-H522 = assay: Cytotoxicity against human NCI-H522 cells assessed as cell growth at 10 uM after 48 hrs by SRB assay; settings: NCI-H522, 48 h, read-out: Activity; procedure, shortened: as §1
[1] = Cytotoxicity against human OVCAR5 cells assessed as cell growth at 10 uM after 48 hrs by SRB assay; settings: OVCAR-5, 48 h, read-out: Activity; procedure, shortened: as §1
CCRF-CEM = assay: Cytotoxicity against human CCRF-CEM cells assessed as cell growth at 10 uM after 48 hrs by SRB assay; settings: read-out: Activity; procedure, shortened: as §1
SF-268 = assay: Cytotoxicity against human SF268 cells assessed as cell growth at 10 uM after 48 hrs by SRB assay; settings: SF-268, 48 h, read-out: Activity; procedure, shortened: as §1
MOLT-4 = assay: Cytotoxicity against human MOLT4 cells assessed as cell growth at 10 uM after 48 hrs by SRB assay; settings: MOLT-4, 48 h, read-out: Activity; procedure, shortened: as §1
786-0 = assay: Cytotoxicity against human 786-0 cells assessed as cell growth at 10 uM after 48 hrs by SRB assay; settings: 786-0, 48 h, read-out: Activity; procedure, shortened: as §1
BT-549 = assay: Cytotoxicity against human BT549 cells assessed as cell growth at 10 uM after 48 hrs by SRB assay; settings: BT-549, 48 h, read-out: Activity; procedure, shortened: as §1
NCI-H23 = assay: Cytotoxicity against human NCI-H23 cells assessed as cell growth at 10 uM after 48 hrs by SRB assay; settings: NCI-H23, 48 h, read-out: Activity; procedure, shortened: as §1
HT-29 = assay: Cytotoxicity against human HT-29 cells assessed as cell growth at 10 uM after 48 hrs by SRB assay; settings: HT-29, 48 h, read-out: Activity; procedure, shortened: as §1
A498 = assay: Cytotoxicity against human A498 cells assessed as cell growth at 10 uM after 48 hrs by SRB assay; settings: A498, 48 h, read-out: Activity; procedure, shortened: as §1
HCC 2998 = assay: Cytotoxicity against human HCC2998 cells assessed as cell growth at 10 uM after 48 hrs by SRB assay; settings: HCC 2998, 48 h, read-out: Activity; procedure, shortened: as §1
[2] = Cytotoxicity against human UO31 cells assessed as cell growth at 10 uM after 48 hrs by SRB assay; settings: UO-31, 48 h, read-out: Activity; procedure, shortened: as §2
COLO 205 = assay: Cytotoxicity against human COLO205 cells assessed as cell growth at 10 uM after 48 hrs by SRB assay; settings: COLO 205, 48 h, read-out: Activity; procedure, shortened: as §1
LOX IMVI = assay: Cytotoxicity against human LOXIMVI cells assessed as cell growth at 10 uM after 48 hrs by SRB assay; settings: read-out: Activity; procedure, shortened: as §1
Malme-3M = assay: Cytotoxicity against human MALME-3M cells assessed as cell growth at 10 uM after 48 hrs by SRB assay; settings: read-out: Activity; procedure, shortened: as §1
A549 = assay: Cytotoxicity against human A549 cells assessed as cell growth at 10 uM after 48 hrs by SRB assay; settings: A549, 48 h, read-out: Activity; procedure, shortened: as §1
[3] = Cytotoxicity against human OVCAR4 cells assessed as cell growth at 10 uM after 48 hrs by SRB assay; settings: OVCAR-4, 48 h, read-out: Activity; procedure, shortened: as §1
PC-3 = assay: Cytotoxicity against human PC3 cells assessed as cell growth at 10 uM after 48 hrs by SRB assay; settings: PC-3, 48 h, read-out: Activity; procedure, shortened: as §1
KM12 = assay: Cytotoxicity against human KM12 cells assessed as cell growth at 10 uM after 48 hrs by SRB assay; settings: KM12, 48 h, read-out: Activity; procedure, shortened: as §1
[4] = Cytotoxicity against human UACC257 cells assessed as cell growth at 10 uM after 48 hrs by SRB assay; settings: UACC-257, 48 h, read-out: Activity; procedure, shortened: as §2
SK-OV-3 = assay: Cytotoxicity against human SKOV3 cells assessed as cell growth at 10 uM after 48 hrs by SRB assay; settings: SK-OV-3, 48 h, read-out: Activity; procedure, shortened: as §1
SR = assay: Cytotoxicity against human SR cells assessed as cell growth at 10 uM after 48 hrs by SRB assay; settings: read-out: Activity
Procedure, shortened: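 Leukemia line, NCI-60 single-dose screen at 10^-5 M. Cells are grown in RPMI 1640 with 5% FBS and 2 mM L-glutamine, plated by doubling time, and preincubated 24 h at 37 °C with 5% CO2. After 48 h drug exposure, settled cells are fixed with 80% TCA (final 16%) and stained with SRB. Percent growth is calculated against untreated control and time-zero plates.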

HCT-116 = assay: Cytotoxicity against human HCT116 cells assessed as cell growth at 10 uM after 48 hrs by SRB assay; settings: HCT-116, 48 h, read-out: Activity; procedure, shortened: as §1
TK-10 = assay: Cytotoxicity against human TK10 cells assessed as cell growth at 10 uM after 48 hrs by SRB assay; settings: TK-10, 48 h, read-out: Activity; procedure, shortened: as §2
MDA-MB-231 = assay: Cytotoxicity against human MDA-MB-231 cells assessed as cell growth at 10 uM after 48 hrs by SRB assay; settings: MDA-MB-231, 48 h, read-out: Activity; procedure, shortened: as §1
SF-295 = assay: Cytotoxicity against human SF295 cells assessed as cell growth at 10 uM after 48 hrs by SRB assay; settings: SF-295, 48 h, read-out: Activity; procedure, shortened: as §1
SNB-19 = assay: Cytotoxicity against human SNB19 cells assessed as cell growth at 10 uM after 48 hrs by SRB assay; settings: SNB-19, 48 h, read-out: Activity; procedure, shortened: as §1

Compound | growth at 10 µM (SK-MEL-5) [%] | growth at 10 µM (U-251) [%] | growth at 10 µM (T47D) [%] | growth at 10 µM (K562) [%] | growth at 10 µM (NCI-H522) [%] | growth at 10 µM [1] [%] | growth at 10 µM (CCRF-CEM) [%] | growth at 10 µM (SF-268) [%] | growth at 10 µM (MOLT-4) [%] | growth at 10 µM (786-0) [%] | growth at 10 µM (BT-549) [%] | growth at 10 µM (NCI-H23) [%] | growth at 10 µM (HT-29) [%] | growth at 10 µM (A498) [%] | growth at 10 µM (HCC 2998) [%] | growth at 10 µM [2] [%] | growth at 10 µM (COLO 205) [%] | growth at 10 µM (LOX IMVI) [%] | growth at 10 µM (Malme-3M) [%] | growth at 10 µM (A549) [%] | further results
Cc1ccc(-c2csc3nc(N4NC(=O)CC4=O)cn23)cc1 | 95.9 | 98.1 | 85.7 | 94.7 | 95.9 | 108 | 95.6 | 106 | 90.3 | 103 | 113 | 96.9 | 111 | 98 | 102 | 74.7 | 107 | 96.9 | 118 | 102 | growth at 10 µM [3]: 99.1%; growth at 10 µM (PC-3): 87.3%; growth at 10 µM (KM12): 115%; growth at 10 µM [4]: 109%; growth at 10 µM (SK-OV-3): 101%; growth at 10 µM (SR): 84.4%; growth at 10 µM (HCT-116): 108%; growth at 10 µM (TK-10): 139%; growth at 10 µM (MDA-MB-231): 104%; growth at 10 µM (SF-295): 91.2%; growth at 10 µM (SNB-19): 102%
CC1=NN(c2cn3c(-c4ccc(Cl)cc4)csc3n2)C(=O)C1 | 92.4 | 91.7 | 73.7 | 71.4 | 84.5 | 106 | 84.4 | 96.3 | 65.8 | 94.1 | 101 | 92 | 85.7 | 74.1 | 100 | 80.9 | 103 | 96.8 | 102 | 79.6 | growth at 10 µM [3]: 77.2%; growth at 10 µM (PC-3): 79.4%; growth at 10 µM (KM12): 105%; growth at 10 µM [4]: 94.9%; growth at 10 µM (SK-OV-3): 100%; growth at 10 µM (SR): 73.3%; growth at 10 µM (HCT-116): 97.1%; growth at 10 µM (TK-10): 98.8%; growth at 10 µM (MDA-MB-231): 96.5%; growth at 10 µM (SF-295): 85.6%; growth at 10 µM (SNB-19): 88%
Cc1ccc(-c2csc3nc(-n4nc(C)cc4C)cn23)cc1 | 98.9 | 95 | 98.2 | 109 | 91.8 | 113 | 96 | 112 | 98.4 | 105 | 125 | 93.3 | 104 | 103 | 107 | 94.4 | 106 | 92.8 | 114 | 98.6 | growth at 10 µM [3]: 97.8%; growth at 10 µM (PC-3): 84.7%; growth at 10 µM (KM12): 108%; growth at 10 µM [4]: 108%; growth at 10 µM (SK-OV-3): 101%; growth at 10 µM (SR): 81%; growth at 10 µM (HCT-116): 97%; growth at 10 µM (TK-10): 141%; growth at 10 µM (MDA-MB-231): 88.8%; growth at 10 µM (SF-295): 88.5%; growth at 10 µM (SNB-19): 100%

— ChEMBL document CHEMBL3120060, “Synthesis, in vitro anticancer evaluation and in silico studies of novel imidazo[2,1-b]thiazole derivatives bearing pyrazole moieties” (2014)
